Bioassay records from PubChem.
Most compounds without a hit are left out; they make up all but 3.1% or so of the library.
OX1R antag-1 = OX1R (human) antagonism; O43613; OX1R-expressing cells, FRET antagonist read-out; inhibition, % at 6.6 µM; 1.8% of 330,000 active; in the data active = inhibition mostly above about 38%, no sharp cut-off; inactive = mostly below about 40%;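 also: 0% = agonist challenge alone and 100% = reference antagonist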
Target sequence (O43613 whole entry, looked up): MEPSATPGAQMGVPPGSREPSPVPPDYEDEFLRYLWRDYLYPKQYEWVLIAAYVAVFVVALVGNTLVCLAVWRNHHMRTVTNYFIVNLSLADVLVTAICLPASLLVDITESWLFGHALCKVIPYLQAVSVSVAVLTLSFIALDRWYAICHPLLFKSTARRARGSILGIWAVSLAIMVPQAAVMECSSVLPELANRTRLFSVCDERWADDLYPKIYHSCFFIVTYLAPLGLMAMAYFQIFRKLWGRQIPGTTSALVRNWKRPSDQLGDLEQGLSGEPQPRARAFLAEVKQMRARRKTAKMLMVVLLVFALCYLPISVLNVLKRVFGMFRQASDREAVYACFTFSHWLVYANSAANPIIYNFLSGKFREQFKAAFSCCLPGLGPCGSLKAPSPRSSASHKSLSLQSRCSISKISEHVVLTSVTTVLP
CHO parental Ca = counter-screen for OX1R antagonists: effect in parental CHO cells. inhibition, % at 5.6 µM. 0.63% of 330,000 active. parental CHO-K1, ATP-induced calcium, Fluo-8 fluorescence;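 active = inhibition above that plate's mean sample inhibition plus 3 SD, cut at about 26% in these data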;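 also: 0% = ATP-challenged DMSO wells and 100% = DMSO wells without ATP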
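Test system: untransfected parental CHO cell line; also added: ATP stimulus; dosing: 5.6 µM, single dose; signal: calcium-sensitive Fluo-8 fluorescence; measure: percent inhibition of ATP-evoked calcium rise, normalized to controls; benchmarks: low control ATP plus DMSO, high control DMSO only; replication: one well per compound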
GalR3 antagonist = blocks the human galanin receptor 3; HEK293 GalR3-CNG cAMP membrane potential fluorescence; galR3 body fused to GalR1 C-terminus; inhibition, % at 3 µM; 0.44% of 360,000 active; AID 651719;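 active = inhibition above the screen-wide average plus 3 SD, cut at about 13% in these data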;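 also: forskolin and galanin both at EC90 stimulate the cells; cAMP rise reported by CNG channel membrane potential dye signal; 0% = forskolin plus galanin with DMSO and 100% = forskolin alone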
GPR7 antagonist = human neuropeptides B/W receptor 1 antagonism; GPR7-expressing cells, fluorescence antagonist assay; inhibition, % at 4.4 µM; 1.1% of 290,000 active; AID 1861; in the data active = inhibition above about 16%, passing the limit was not always enough;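 also: cells stimulated with the agonist NPW; 0% = agonist with vehicle and 100% = vehicle without agonist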
OX1R antag-2 = antagonists of human orexin 1 receptor. 0.43% of 330,000 active. inhibition, % at 5 µM. AID 434989. CHO/OX1R cells, Fluo-8 calcium fluorescence, orexin A;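 active = inhibition above its plate's threshold, mean inhibition of all tested compounds on the plate plus 3 SD, cut at about 37% in these data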;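 also: 0% = orexin A challenge wells and 100% = SB-334867-A antagonist wells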
GalR3 antag conf = GalR3 (human) antagonism, confirmation; shares compounds with GalR3 antagonist; inhibition, % at 3 µM; 59% of 1,600 active; HEK293 GalR3 CNG cAMP biosensor, membrane potential fluorescence; galR3 fused to GalR1 carboxy tail; challenged with forskolin and galanin at EC90;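 active = inhibition above the primary screen's cutoff, the mean inhibition of all screened compounds plus 3 SD, cut at about 13% in these data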;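 also: 0% = forskolin plus galanin and 100% = forskolin alone with DMSO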
CNG parental = counter-screen for GalR3 antagonists: nonspecific agonists in parental HEK-CNG cells. shares compounds with GalR3 antagonist. HEK293-CNG parental cells, cAMP membrane potential fluorescence; normalised: DMSO wells 0%, forskolin wells 100%. activation, % at 3 µM. 10% of 1,600 active; in the data active = activation above about 1.3%
An asterisk follows results filed as active; . = no result given.

SMILES | OX1R antag-1 | CHO parental Ca | GalR3 antagonist | GPR7 antagonist | OX1R antag-2 | GalR3 antag conf | CNG parental
CCCCNC(=O)C1CCCN(S(=O)(=O)CC)C1 (configuration not stated) | 9 | -1 | 14* | 1 | -8 | 0 | 0
COc1ccc(CC(=O)Nc2ccncc2Cl)cc1 | 30 | 35* | 63* | -3 | 18 | 49* | 0
COc1cc(OC)c2cc[nH]c2c1 | 17 | -12 | 18* | -1 | -5 | 5 | 0
CN(c1ccc(C(=O)Nc2cccc(O)c2)cc1)S(=O)(=O)c1ccccc1 | 9 | 0 | 1 | -14 | -13 | . | .
Cc1ccccc1NC(=O)CNc1ccc(Cl)c(C(F)(F)F)c1 | 18 | -10 | 14* | 5 | -12 | 2 | 0
Cc1cc(Br)cn2c(Cc3ccccc3C(F)(F)F)c(-c3ccccc3)nc12 | . | . | -7 | . | . | . | .
Cc1ccc(N2C(=O)c3cccc4c([N+](=O)[O-])ccc(c34)C2=O)c2cccnc12 | 18 | -16 | 14* | -9 | 15 | 17* | 0
O=C(C[C@H]1CC[C@H]2[C@@H](COC[C@@H](O)CN2C(=O)c2cnccn2)O1)NCc1ccc(Oc2ccccc2)cc1 | . | . | -4 | . | . | . | .
O=c1cc(-c2ccccc2)[nH]c2ccc(F)cc12 | 11 | -9 | 20* | 2 | 3 | 5 | 1
COc1cc(C(=O)NCCc2cc3c(OC)ccc(OC)c3[nH]c2=O)cc(OC)c1OC | 9 | -2 | 14* | -10 | -18 | 15* | 0
CC(O)CN(CC(C)O)c1ccc2c(c1)Cc1cc([N+](=O)[O-])ccc1-2 (configuration not stated) | . | . | 13* | . | . | 27* | 1.4*
COc1ccc(-n2c(SCc3ccc([N+](=O)[O-])cc3)nnc2-c2ccc(C)cc2)cc1 | 17 | -21 | 50* | -4 | -19 | 11 | 1
Nc1ncnc2c1ncn2[C@@H]1O[C@H](CN2CCCS2(=O)=O)[C@@H](O)[C@H]1O | -1 | -10 | -1 | . | -1 | . | .
N#Cc1ccc(C(=O)OCC(=O)Nc2cccnc2Cl)cc1 | -5 | -3 | -6 | . | -17 | . | .
O=c1cc(-c2ccccc2)oc2c1ccc1ccccc12 | . | . | -5 | . | . | . | .
CCN(CC)c1ccc(Nc2cc3n(c(=O)n2)CCc2cc(OC)c(OC)cc2-3)cc1 | -2 | -18 | 47* | -31 | -21 | 64* | 0
C[C@@H]1COc2cccc(NCCCN3CCOCC3)c2S(=O)(=O)N1 | . | . | -6 | . | . | . | .
COc1cc(/C=N\NC(=O)c2ccc(-c3ccccc3)cc2)cc(Br)c1O | 22 | -15 | 15* | -26 | -9 | 41* | 0
O=C(Cc1ccsc1)N1CCc2c([nH]c3ccccc23)C1c1ccccn1 (configuration not stated) | 20 | -18 | 16* | -3 | -27 | -1 | 0
Cn1cc(CNC(=O)c2cc(COc3ccc4c(c3)CCCC4)on2)cn1 | 2 | -15 | -2 | -10 | -17 | . | .
N#CC1(NC(=O)COC(=O)Cc2c[nH]c3ccccc23)CCCCC1 | . | . | -8 | . | . | . | .
O=C(c1ccc(=O)[nH]c1)N(Cc1cccs1)C1(C(=O)NC2CCCC2)CCCCC1 | 0 | -7 | -2 | 3 | -23 | . | .
CCOC(=O)C[N+]1(C)CCN(C(C)=O)CC1 | 3 | -8 | 13* | -4 | -11 | -3 | 0
COc1ccc(C(=O)C2CCCN(C(=O)c3c4c(nn3C)CCCC4)C2)cc1F (configuration not stated) | 21 | -21 | -3 | 8 | -10 | . | .
COc1ccc(OC)c(-n2c(SCC(=O)Nc3cccc(S(N)(=O)=O)c3)nc3ccccc3c2=O)c1 | 12 | -23 | 2 | -5 | -13 | . | .
SMILES | OX1R antag-1 | CHO parental Ca | GalR3 antagonist | GPR7 antagonist | OX1R antag-2 | GalR3 antag conf | CNG parental
COC(=O)C(CC(C)C)N(Cc1ccc(Br)cc1)S(=O)(=O)CCl (configuration not stated) | . | . | -7 | . | . | . | .
O=[N+]([O-])c1cc(F)cc(F)c1Nc1ccc(F)cc1 | . | . | -4 | . | . | . | .
COc1c(/C=C2\SC(=Nc3ccccc3Cl)NC2=O)cccc1[N+](=O)[O-] | 68* | -7 | 51* | -19 | -14 | 65* | 1
CCC(C)NS(=O)(=O)c1ccc(S(=O)(=O)N(CCc2ccc(OC)c(OC)c2)Cc2cccs2)cc1 (configuration not stated) | 58 | -6 | 26* | 19 | 12 | 56* | -1
C=CCN=C1NC(c2cccc(F)c2)C(C(=O)OC)=C(C)N1Cc1cccc(C(F)(F)F)c1 (configuration not stated) | . | . | -10 | . | . | . | .
COCCn1nnnc1C(C(C)C)N(Cc1ccccc1)Cc1cc2cc(OC)ccc2[nH]c1=O (configuration not stated) | . | . | 65* | 0 | . | 60* | 1
Cc1ccc(S(=O)(=O)O/N=C2\CCCc3ccccc32)cc1 | 20 | -2 | -2 | 4 | -20 | . | .
CCOC(=O)C1CCN(C(=O)Cc2cccc3ccccc23)CC1 | 23 | -7 | 16* | 3 | -28 | 0 | 0
Cn1c(=O)c2c(nc(NCc3cccnc3)n2Cc2ccc(Cl)cc2)n(C)c1=O | 10 | -12 | 24* | 8 | -32 | 9 | 1
Cc1nc2ccc(NC(=O)c3ccccc3)cc2s1 | 16 | -8 | 7 | 1 | -29 | . | .
O=C1c2ccc(Oc3ccc([N+](=O)[O-])cc3)cc2C(=O)N1CCCO | 10 | 3 | -8 | -14 | -18 | . | .
Cc1ccc(-c2cc([C@H]3[C@@H]4C=CCC[C@@]4(C)C(=O)N3Cc3ccccc3)ccc2F)cc1 | 22 | -40 | -4 | . | -59 | . | .
COc1ccc(/C=N/NC(=O)C(Cc2c[nH]c3ccccc23)NC(=O)OCC(C)C)cc1[N+](=O)[O-] (configuration not stated) | 17 | -12 | 15* | -15 | -1 | 26* | 0
Cc1ccc(C(=O)Nc2ccc(Br)cc2)cc1S(=O)(=O)Nc1ccccn1 | 6 | -8 | -1 | -11 | -7 | . | .
COc1cc(CN(C)CC(=O)c2[nH]c(C)c(C(C)=O)c2C)ccc1OC(F)F | 25 | -2 | 19* | 12 | -4 | 12 | 0
CCOCCCn1c(C)nc2c(c1=O)c1nc3ccccc3nc1n2-c1ccc(C)cc1 | 0 | -12 | . | -11 | 2 | . | .
CCCCCC(=O)NNC(=S)NC(C)=O | 8 | -5 | 13* | 1 | -8 | 2 | 0
O=C(NCc1ccncc1)c1ccc(-c2ccc(F)c(F)c2)c2ccoc12 | . | . | 29* | . | . | 9 | 0
